{
  "source": "ChEMBL document CHEMBL3808283",
  "about": "“Biological Characterization and in Vivo Assessment of the Activity of a New Synthetic Macrocyclic Antifungal Compound” (J Med Chem, 2016)",
  "key": {"[1]": {"test_system": "Candida albicans", "assay": "Upregulation of CDR2 gene expression in Candida albicans SC5314 at 3 uM after 15 to 45 mins by qRT-PCR method", "type": "functional, organism-based", "method_in_brief": "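Log-phase C. albicans treated at 3 µM. RNA extracted with glass-bead disruption, then DNase-treated (10 µg per preparation). Target gene CT values were normalized to an endogenous reference. Fold change calculated as mean normalized expression of samples relative to a selected control.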"}, "[2]": {"test_system": "Candida albicans", "assay": "Antifungal activity against Candida albicans isolate DSY448 harboring CDR1 deletion mutant at 10 uM by serial dilution assay", "type": "functional, organism-based", "method_in_brief": "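Spot dilution assay: C. albicans cells 10-fold serially diluted from 2 × 10^7 cells/mL, with 5 µL of each dilution spotted onto YEPD agar plates containing the drug.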"}, "[3]": {"test_system": "Candida tropicalis", "assay": "Fungicidal activity against Candida tropicalis 86E assessed as reduction in CFU at 20 uM measured at 24 hrs by time kill assay relative to control", "type": "functional", "method_in_brief": "(§1)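 EUCAST broth microdilution at 37 °C. From wells at MIC, 2×, 4× and 8× MIC, 10 µL aliquots were taken, serially 10-fold diluted in saline and plated on Sabouraud dextrose agar. Plates were incubated at 37 °C for 24/48 h, and 48 h for Cryptococcus and Geotrichum. Done in duplicate, detection limit 10 CFU/mL. A drop of at least 3 Log10 CFU/mL from the initial inoculum in 24 h counts as fungicidal; a smaller drop counts as fungistatic.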"}, "[4]": {"test_system": "Pichia kudriavzevii", "assay": "Ratio of MIC at 24 hrs to MIC at 48 hrs for Candida krusei ATCC 14243", "type": "functional", "method_in_brief": "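MICs by EUCAST broth microdilution, with the update for non-fermenting yeasts, incubated at 37 °C. Read at 24, 48 and 72 h as the lowest concentration preventing visible growth.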"}, "[5]": {"test_system": "Candida albicans", "assay": "Antifungal activity against Candida albicans 4T up to 96 hrs by broth dilution assay", "type": "functional, organism-based"}, "[6]": {"test_system": "Candida albicans", "assay": "Antifungal activity against Candida albicans 15T up to 96 hrs by broth dilution assay", "type": "functional, organism-based"}, "[7]": {"test_system": "Candida albicans", "assay": "Upregulation of RTA2 gene expression in Candida albicans SC5314 at 3 uM after 15 mins by microarray method relative to control", "type": "functional", "method_in_brief": "(§2)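 Log-phase C. albicans SC5314 in liquid YEPD exposed to 3 µM final for 15 or 45 min; untreated controls taken at the same time points. Three biological replicates. RNA extracted by glass-bead/phenol-chloroform method and integrity checked. One-color Cy3-labeled cRNA (600 ng) hybridized 17 h at 65 °C to 8 × 15K arrays. Expression expressed as fold change versus control.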"}, "[8]": {"test_system": "Candida albicans", "assay": "Upregulation of orf19.3089 gene expression in Candida albicans SC5314 at 3 uM after 15 mins by microarray method relative to control", "type": "functional", "method_in_brief": "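Log-phase cultures in liquid YEPD were exposed to 3 µM compound (final) for 15 or 45 min, with untreated controls sampled at the same times, in three biological replicates. Total RNA was extracted by glass-bead/phenol-chloroform disruption and integrity-checked. One-color Cy3-labelled cRNA (600 ng) was hybridized for 17 h at 65 °C to 8 × 15K arrays, and fold change was taken versus control.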"}, "[9]": {"test_system": "Candida albicans", "assay": "Upregulation of ARE2 gene expression in Candida albicans SC5314 at 3 uM after 15 mins by microarray method relative to control", "type": "functional", "method_in_brief": "as §2"}, "[10]": {"test_system": "Candida albicans", "assay": "Upregulation of PDR16 gene expression in Candida albicans SC5314 at 3 uM after 45 mins by microarray method relative to control", "type": "functional", "method_in_brief": "as §2"}, "[11]": {"test_system": "Candida albicans", "assay": "Upregulation of FCR1 gene expression in Candida albicans SC5314 at 3 uM after 45 mins by microarray method relative to control", "type": "functional", "method_in_brief": "as §2"}, "[12]": {"test_system": "Candida albicans", "assay": "Upregulation of ERG2 gene expression in Candida albicans SC5314 at 3 uM after 45 mins by microarray method relative to control", "type": "functional", "method_in_brief": "as §2"}, "[13]": {"test_system": "Pichia kudriavzevii", "assay": "Antifungal activity against Candida krusei ATCC 14243 measured at 24 hrs by broth dilution assay", "type": "functional", "conditions": "ATCC 14243, 24 h", "method_in_brief": "(§3)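 EUCAST broth microdilution, including the update for non-fermenting yeasts (Cryptococcus, Geotrichum), on clinical and reference yeast isolates. Incubated at 37 °C and read at 24, 48 and 72 h. MIC taken as the lowest concentration with no visible growth. For Cryptococcus and Geotrichum, MICs were read only once growth was visible in the control row.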"}, "[14]": {"test_system": "Pichia kudriavzevii", "assay": "Antifungal activity against Candida krusei ATCC 14243 measured at 72 hrs by broth dilution assay", "type": "functional", "conditions": "ATCC 14243, 72 h", "method_in_brief": "as §3"}, "[15]": {"test_system": "Nakaseomyces glabratus", "assay": "Antifungal activity against Candida glabrata 70 measured at 24 hrs by broth dilution assay", "type": "functional", "conditions": "Nakaseomyces glabratus, 70, 24 h", "method_in_brief": "as §3"}, "[16]": {"test_system": "Cryptococcus neoformans", "assay": "Antifungal activity against Cryptococcus neoformans measured at 48 hrs by broth dilution assay", "type": "functional, organism-based", "method_in_brief": "as §3"}, "[17]": {"test_system": "Magnusiomyces capitatus", "assay": "Fungicidal activity against Geotrichum capitatum at 40 uM measured at 48 hrs by time kill assay", "type": "functional", "method_in_brief": "as §1"}, "[18]": {"test_system": "Candida parapsilosis", "assay": "Fungicidal activity against Candida parapsilosis 81E at 40 uM after 24 to 48 hrs by time kill assay", "type": "functional, organism-based", "method_in_brief": "as §1"}},
  "note": "Active and inactive are the calls of the source. The calls are words filed in the database; no cut-off is given here.",
  "data": [
    {"smiles": "C/C=C/CNC(=N)NCCCCCCCCN1CCCCCCCCNC(=N)NC1=O", "values": [
      {"measurement": "Activity", "setting": "[1]", "result": "Active"},
      {"measurement": "Activity", "setting": "[2]", "result": "inactive"},
      {"measurement": "inhibition at 20 µM", "setting": "[3]", "result": 99.9, "unit": "%"},
      {"measurement": "Ratio", "setting": "[4]", "result": 8},
      {"measurement": "Activity", "setting": "[5]", "result": "Active"},
      {"measurement": "Activity", "setting": "[6]", "result": "Active"},
      {"measurement": "fold change (FC)", "setting": "[7]", "result": 3.07},
      {"measurement": "fold change (FC)", "setting": "[8]", "result": 2.39},
      {"measurement": "fold change (FC)", "setting": "[9]", "result": 2.11},
      {"measurement": "fold change (FC)", "setting": "[10]", "result": 6.89},
      {"measurement": "fold change (FC)", "setting": "[11]", "result": 5.88},
      {"measurement": "fold change (FC)", "setting": "[12]", "result": 2.83},
      {"measurement": "MIC", "setting": "[13]", "result": 10, "unit": "µM"},
      {"measurement": "MIC", "setting": "[14]", "result": 80, "unit": "µM"},
      {"measurement": "MIC", "setting": "[15]", "result": "> 80", "unit": "µM"},
      {"measurement": "Activity", "setting": "[16]", "result": "Active"},
      {"measurement": "Activity", "setting": "[17]", "result": "Active"},
      {"measurement": "Activity", "setting": "[18]", "result": "Active"}
    ]}
  ]
}
